From ChEMBL document CHEMBL3351594, “Cytotoxic dimeric epipolythiodiketopiperazines from the ascomycetous fungus Preussia typharum” (J Nat Prod, 2014)
Activity calls are given as the source filed them. The rule behind the calls is not given here.

Tests used:
SK-MEL-28 = test: Cytotoxicity against human SK-MEL-28 cells by SRB method; format: functional
Summary of the method: (§1)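 NCI-60 in vitro drug screening panel. Values are the molar concentrations giving 50% growth inhibition (GI50) and total growth inhibition (TGI).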

SK-MEL-5 = test: Cytotoxicity against human SK-MEL-5 cells by SRB method; format: functional
Summary of the method: (§2)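 NCI-60 in vitro screen panel of human tumor lines; GI50 (molar concentration giving 50% growth inhibition) and TGI (total growth inhibition) taken from dose–response data.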

[1] = Cytotoxicity against human UACC62 cells by SRB method; format: functional; summary of the method: as §2
[2] = Cytotoxicity against human OVCAR4 cells by SRB method; format: functional; summary of the method: as §1
[3] = Cytotoxicity against human SKOV3 cells by SRB method; format: functional; settings: SK-OV-3
Summary of the method: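 SRB assay in SK-OV-3 cells; percent cell growth per Boyd et al.; GI50, TGI and LC50 fitted from dose–response curves of percent growth; mean ± SE, n = 3 or 4 independent experiments.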

A498 = test: Cytotoxicity against human A498 cells by SRB method; format: functional; summary of the method: as §1
[4] = Cytotoxicity against human UO31 cells by SRB method; format: functional; summary of the method: as §2
MDA-MB-231 = test: Cytotoxicity against human MDA-MB-231 cells by SRB method; format: functional; summary of the method: as §1
[5] = Cytotoxicity against human Hs578T cells by SRB method; format: functional; settings: Hs-578T; summary of the method: as §1
[6] = Cytotoxicity against human P-gp expressing SKOV3-M6/6 cells by SRB assay; format: functional
Summary of the method: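 SRB assay in SK-OV-3/MDR-1-6/6 cells, a single-cell clone of SKOV-3/MDR1 (P-gp). Percent cell growth follows Boyd et al. GI50 was derived from dose–response curves of percent growth. Results are mean ± SE of n = 3 or 4 independent experiments. Relative resistance is calculated against parental SK-OV-3.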

HeLa [7] = test: Cytotoxicity against human HeLa cells; format: functional
HeLa [8] = test: Inhibition of Histone-lysine N-methyltransferase Su(var)3-9 in human HeLa cells assessed as high H3K9me3 expression at 200 nM after 1 to 24 hrs by immunoblotting analysis; format: cell-based
Summary of the method: (§3)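 HeLa cells treated with vehicle or 200 nM for 1–24 h; log-phase cells lysed with protease inhibitors, equal protein by SDS-PAGE, PVDF transfer, probed for H3K9me3 and actin, ECL detection.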

Mus musculus = test: Toxicity in athymic nude mouse xenografted with human UACC62 cells assessed as rapid and persistent weight loss at 2 mg/kg, ip; format: organism-based, UACC-62; design: dose 2 mg/kg, route intraperitoneal; settings: in vivo
[9] = Antitumor activity against human UACC62 cells xenografted in athymic nude mouse at 1.5 mg/kg, ip administered every 4 days relative to untreated control; format: functional, UACC-62; settings: route intraperitoneal
Summary of the method: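 Female athymic nude mice received 2 × 10^6 UACC-62 cells sc into each flank, bilaterally. They were randomized at median tumor volume 150 mm3, n = 5 mice/group. Dosing was ip at 1.5 mg/kg every 4 days, in DMSO–Cremophor (1:1) diluted in 200 μL DPBS (DMSO and Cremophor ≤2.5% final). Tumors were measured twice weekly by caliper. T/C% = (treated final − initial mean volume) ÷ (untreated final − initial) × 100.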

HeLa [10] = test: Increase in H3K9 methylation in human HeLa cells assessed as high H3K9me3 expression at 200 nM after 1 to 24 hrs by immunoblotting analysis; format: functional, cell-based; summary of the method: as §3
SK-OV-3 = test: Resistance ratio of GI50 for human P-gp expressing SKOV3-M6/6 cells to GI50 for human SKOV3 cells; format: functional
Summary of the method: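 SRB assay in SK-OV-3 and its P-gp/MDR1 single-cell clone SK-OV-3/MDR-1-6/6; GI50 from percent growth dose–response curves, n = 3 or 4 independent experiments; relative resistance taken as ratio of GI50 in the MDR line to parental.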

HL-60(TB) = test: Cytotoxicity against human HL-60(TB) cells by SRB method; format: functional
Summary of the method: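 Tested in the NCI-60 in vitro screening panel. GI50 is the molar concentration giving 50% growth inhibition, and TGI is the molar concentration giving total growth inhibition.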

K562 = test: Cytotoxicity against human K562 cells by SRB method; format: functional; summary of the method: as §1
HOP-62 = test: Cytotoxicity against human HOP62 cells by SRB method; format: functional; summary of the method: as §1
HOP-92 = test: Cytotoxicity against human HOP92 cells by SRB method; format: functional; summary of the method: as §1
NCI-H23 = test: Cytotoxicity against human NCI-H23 cells by SRB method; format: functional; summary of the method: as §1
NCI-H322M = test: Cytotoxicity against human NCI-H322M cells by SRB method; format: functional; summary of the method: as §1
NCI-H460 = test: Cytotoxicity against human NCI-H460 cells by SRB method; format: functional; summary of the method: as §1
COLO 205 = test: Cytotoxicity against human COLO205 cells by SRB method; format: functional; summary of the method: as §1
HCC 2998 = test: Cytotoxicity against human HCC2998 cells by SRB method; format: functional; summary of the method: as §1
[11] = Cytotoxicity against human HCT116 cells by SRB method; format: functional; summary of the method: as §1
KM12 = test: Cytotoxicity against human KM12 cells by SRB method; format: functional; summary of the method: as §1
SW-620 = test: Cytotoxicity against human SW620 cells by SRB method; format: functional; summary of the method: as §2
SF-268 = test: Cytotoxicity against human SF268 cells by SRB method; format: functional; summary of the method: as §1
SNB-75 = test: Cytotoxicity against human SNB75 cells by SRB method; format: functional; summary of the method: as §2
LOX IMVI = test: Cytotoxicity against human LOXIMVI cells by SRB method; format: functional; summary of the method: as §1
[12] = read-out: LC50 (the source's name)

## CC(C)[C@@]12SS[C@]3(C(=O)N1C)[C@@H](O)[C@]1(C45c6ccccc6N[C@H]4N4C(=O)[C@@]6(CO)SS[C@@]4(C(=O)N6C)[C@H]5O)c4ccccc4N[C@@H]1N3C2=O (stereo partly drawn)
SK-MEL-28
  GI50: 12.6 nM
  TGI: 38 nM
SK-MEL-28; [12]
  CC50: 135 nM
SK-MEL-5
  GI50: 14.8 nM
  TGI: 57.5 nM
SK-MEL-5; [12]
  CC50: 151 nM
[1]; UACC-62
  GI50: 18.2 nM
  TGI: 72.4 nM
[1]; UACC-62, read-out: LC50 (the source's name)
  CC50: 295 nM
[2]; OVCAR-4
  GI50: 5.9 nM
  TGI: 12.9 nM
[2]; OVCAR-4, read-out: LC50 (the source's name)
  CC50: 27.5 nM
[3]
  GI50: 11.5 nM
  LC50: 190 nM
  TGI: 33.9 nM
A498
  GI50: 9.8 nM
  TGI: 28.2 nM
A498; [12]
  CC50: 105 nM
[4]; UO-31
  GI50: 9.8 nM
  TGI: 26.3 nM
[4]; UO-31, read-out: LC50 (the source's name)
  CC50: 100 nM
MDA-MB-231
  GI50: 18.6 nM
  TGI: 70.8 nM
MDA-MB-231; [12]
  CC50: 324 nM
[5]
  GI50: 26.3 nM
  TGI: 447 nM
[6]
  GI50: 33 nM
HeLa [7]
  GI50: 20 nM
HeLa [8]
  inhibition: inactive
Mus musculus
  Activity: Toxic
[9]
  T/C: 67%
HeLa [10]
  Activity: Active
SK-OV-3
  Ratio: 1.7
HL-60(TB)
  GI50: 26.3 nM
  TGI: 195 nM
HL-60(TB); [12]
  CC50: > 50000 nM
K562
  GI50: 14.8 nM
  TGI: 115 nM
K562; [12]
  CC50: > 50000 nM
HOP-62
  GI50: 11.7 nM
  TGI: 30.9 nM
HOP-62; [12]
  CC50: 110 nM
HOP-92
  GI50: 11 nM
  TGI: 28.8 nM
HOP-92; [12]
  CC50: 112 nM
NCI-H23
  GI50: 16.2 nM
  TGI: 56.2 nM
NCI-H23; [12]
  CC50: 234 nM
NCI-H322M
  GI50: 20 nM
  TGI: 102 nM
NCI-H322M; [12]
  CC50: 490 nM
NCI-H460
  GI50: 20.9 nM
  TGI: 75.9 nM
NCI-H460; [12]
  CC50: 246 nM
COLO 205
  GI50: 14.8 nM
  TGI: 49 nM
COLO 205; [12]
  CC50: 155 nM
HCC 2998
  GI50: 53.7 nM
  TGI: 115 nM
HCC 2998; [12]
  CC50: 246 nM
[11]; HCT-116
  GI50: 12.3 nM
  TGI: 51.3 nM
[11]; HCT-116, read-out: LC50 (the source's name)
  CC50: 162 nM
KM12
  GI50: 19.5 nM
  TGI: 87.1 nM
KM12; [12]
  CC50: 295 nM
SW-620
  GI50: 8.3 nM
  TGI: 31.6 nM
SW-620; [12]
  CC50: 129 nM
SF-268
  GI50: 22.4 nM
  TGI: 107 nM
SF-268; [12]
  CC50: 417 nM
SNB-75
  GI50: 13.5 nM
  TGI: 50.1 nM
SNB-75; [12]
  CC50: 158 nM
LOX IMVI
  GI50: 8.3 nM
  TGI: 21.4 nM
LOX IMVI; [12]
  CC50: 46.8 nM
